Screens (PubChem BioAssay)
This excerpt belongs to a sample that is enriched for hits.
IDH1 R132H inh = inhibitors of IDH1 R132H reductase, primary screen, biochemical, plate reader, single point | Isocitrate dehydrogenase [NADP] cytoplasmic (Homo sapiens), O75874 | diaphorase/resazurin fluorescence, 60 min | inhibition, % at 10 µM | 70,000 compounds, 0.18% hits | AID 624101, 2012; in the data active = inhibition above about 34%;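 note: 0% = DMSO and 100% = no enzyme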
T cruzi growth-1 = T. cruzi intracellular proliferation inhibitors, primary screen, cell-based, beta-gal Tulahuen parasites, NIH3T3 host, luminescence. T. cruzi beta-gal in NIH3T3, GalScreen luminescence, 90 h. AID 624255, 2012. 77,000 compounds, 5.9% hits. inhibition, % at 8.34 µM;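 active = mean inhibition above about 93%, with at least 55% of replicates each passing it, limit read from the data, passing the limit was not always enough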
GASC1 inh = inhibitors of GASC-1 (KDM4C) histone demethylase, primary screen, biochemical, single concentration HTS | GST-KDM4C 2-372, H3K9me3 peptide, LANCE TR-FRET | inhibition, % at 12.5 µM | 96,000 compounds, 0.15% hits;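 active = mean replicate inhibition above about 25%, with at least 55% of replicates also reaching it, limit read from the data, passing the limit was not always enough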
Target sequence (Q9H3R0 2-372 limits assumed): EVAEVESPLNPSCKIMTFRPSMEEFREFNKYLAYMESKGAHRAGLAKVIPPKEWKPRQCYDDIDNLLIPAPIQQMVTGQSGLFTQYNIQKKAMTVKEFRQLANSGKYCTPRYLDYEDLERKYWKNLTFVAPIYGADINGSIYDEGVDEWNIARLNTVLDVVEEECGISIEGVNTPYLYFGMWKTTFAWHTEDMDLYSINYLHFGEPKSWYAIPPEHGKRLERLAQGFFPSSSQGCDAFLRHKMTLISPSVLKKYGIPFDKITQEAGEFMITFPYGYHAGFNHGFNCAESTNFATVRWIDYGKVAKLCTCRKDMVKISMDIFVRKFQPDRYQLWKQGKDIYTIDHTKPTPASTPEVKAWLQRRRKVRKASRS
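material = GST-tagged GASC-1 (JMJD2C) catalytic fragment, aa 2-372 | amount = enzyme final amount 10 nM | medium = HEPES buffer, pH 7.5, plus ascorbate | also added = H3K9me3 peptide substrate, Fe(II), 2-oxoglutarate | dosing = single dose | times = 30 min demethylation and 1 h detection at room temperature | detection = LANCE TR-FRET | read-out basis = Fall in 671/618 emission ratio as inhibition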
T cruzi growth-2 = T. cruzi intracellular proliferation inhibitors, confirmation, cell-based, NIH3T3 host, beta-gal parasite, luminescence, cherry-pick; shares compounds with T cruzi growth-1; inhibition, % at 8.35 µM; T. cruzi beta-gal in NIH3T3, GalScreen luminescence, 90 h; 5,600 compounds, 72% hits; AID 651739, 2012;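 active = mean replicate inhibition above about 95% and at least 55% of replicates individually reaching it, limit read from the data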
T cruzi growth-3 = inhibitors of intracellular T. cruzi replication, confirmation, NIH3T3 host cells, beta-gal parasites, cherry-pick, set 2 | shares compounds with T cruzi growth-1 | T. cruzi beta-gal in NIH3T3, GalScreen luminescence, 90 h | inhibition, % at 2.09 µM | 5,600 compounds, 21% hits;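 active = mean inhibition above about 95%, with at least 55% of replicates also reaching it, limit read from the data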;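 note: plate controls were neutral control median for no effect and positive control median for full effect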
3T3 cytotox = cytotoxicity in mouse NIH/3T3 fibroblasts, confirmation, cytotoxicity control for T. cruzi proliferation inhibitor project, cell-based, cherry-pick, single point. shares compounds with T cruzi growth-1. NIH/3T3 viability, CellTiter-Glo ATP luminescence, 90 h. cytotoxicity (signal decrease), % at 8.35 µM. 5,600 compounds, 14% hits;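 active = mean signal decrease across replicates above about 35% based on untreated-well scatter, with enough replicates individually passing, limit read from the data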;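 note: 0% = median of neutral control wells and 100% = median of positive control wells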
3T3 cytotox 2 = NIH/3T3 fibroblast cytotoxicity, confirmation, cytotoxicity control, cell-based, cherry-pick, single point, set 2 | shares compounds with T cruzi growth-1 | NIH/3T3 viability, CellTiter-Glo ATP luminescence, 90 h | inhibition, % at 24.9 µM | 5,600 compounds, 56% hits;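 active = mean loss of cell viability signal at or above a set limit, and enough replicates individually reaching it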;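 note: 0% = median of neutral control wells and 100% = median of positive control wells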
An asterisk follows results filed as active; ? = inconclusive; . = no result given; + = active, no number.

SMILES	IDH1 R132H inh	T cruzi growth-1	GASC1 inh	T cruzi growth-2	T cruzi growth-3	3T3 cytotox	3T3 cytotox 2
O=C(Cn1nnc2sc3c(c2c1=O)CCCC3)NCc1ccco1	2	.	.	.	.	.	.
Cc1ccc(NC(=O)c2oc3ccccc3c2NC(=O)Cc2coc3ccc(C)cc23)cc1	0	.	.	.	.	.	.
CC1(C)Cc2c(sc3c2c2ncnn2c2nnc(SCC(=O)NCc4ccccc4)n32)CO1	0	.	.	.	.	.	.
COc1ccccc1CNC(=O)C[C@H]1C[C@@H]2c3cc(NC(=O)Nc4ccc(C(F)(F)F)cc4)ccc3O[C@@H]2[C@@H](CO)O1	1	140*	-3	110*	101*	0	14
COc1ccc(C#Cc2ccc3c(c2)[C@H]2[C@H](CCN2C(=O)c2cccc(F)c2)[C@@H](CO)N3)cc1	.	61	1	.	.	.	.
COc1ccc(S(=O)(=O)N2CCCCN3[C@@H](CO)[C@@H](c4ccc(-c5cccnc5)cc4)[C@@H]3C2)cc1	.	72	-1	.	.	.	.
O=C(C1CCOCC1)N1CC[C@@H]2[C@@H](CO)Nc3ccc(-c4cccc(F)c4)cc3[C@@H]21	.	58	1	.	.	.	.
CN1c2ccc(-c3ccccc3F)cc2[C@H]2[C@H](CCN2S(=O)(=O)c2ccc(F)cc2)[C@@H]1CO	.	113*	7	99*	98*	19	80*
N#C[C@H]1[C@H](c2ccc(C3=CCCCC3)cc2)[C@H](CO)N1C(=O)NC1CCCCC1	.	101*	0	97*	101*	10	69*
Cn1c(SCC(=O)Nc2cccc(C(F)(F)F)c2)nnc1-c1ccc(F)cc1	0	.	.	.	.	.	.
CO[C@@H]1CN(C)C(=O)c2ccc(NC(=O)Nc3cccc(F)c3)cc2OC[C@H](C)NC[C@H]1C	0	102*	0	6	11	-1	-16
O=C1c2ccccc2C2CC(c3cc(Cl)ccc3Cl)=NN12 (stereo unspecified)	0	.	.	.	.	.	.
O=C(N/N=C/c1cc(O)ccc1Br)c1ccccn1	0	.	.	.	.	.	.
COC(=O)c1ccc(CSc2nnc(CN3CCOCC3)n2C)cc1	0	.	.	.	.	.	.
OC[C@@H]1[C@@H](c2ccc(-c3ccccc3F)cc2)[C@H]2CN(Cc3cccnc3)CCCCN12	.	97*	-1	76	38	?	97*
Cc1ccc(-c2nnc(SCC(=O)Nc3c(C)cc(C)cc3C)o2)cc1	0	.	.	.	.	.	.
C/C=C/c1ccc2c(c1)O[C@H](CN(C)C(=O)Nc1cccc(F)c1)[C@@H](C)CN([C@H](C)CO)S2(=O)=O	-2	80	-2	.	.	.	.
N#C/C(=C\c1ccc(O)c(O)c1)C(=O)NC1CCC(CC2CCC(NC(=O)/C(C#N)=C/c3ccc(O)c(O)c3)CC2)CC1 (stereo unspecified)	2	.	.	.	.	.	.
CN(C)c1ccc2c(c1)[C@@H]1C[C@@H](CC(=O)NCc3cc(F)ccc3F)O[C@@H](CO)[C@@H]1O2	-7	+	9	72	28	-9	9
CC=Cc1ccc2n(c1=O)C[C@H]1[C@H](CO)[C@@H](C(=O)NCCC)[C@@H]2N1C(=O)c1ccncc1 (mixture of isomers)	.	.	0	.	.	.	.
CC(C)NC(=O)Nc1ccc2c(c1)C(=O)N([C@H](C)CO)C[C@@H](C)[C@H](CN(C)S(=O)(=O)c1ccc(Cl)cc1)OCCCC[C@@H](C)O2	3	72	-1	.	.	.	.
Cc1c(Cl)c(C(F)(F)F)nn1CCCNC(=O)Nc1cccc([N+](=O)[O-])c1	0	.	.	.	.	.	.
COc1ccc(C)cc1S(=O)(=O)N(CC(N)=O)c1ccc(Cl)cc1	1	.	.	.	.	.	.
C[C@@H]1CN([C@@H](C)CO)C(=O)c2cc(NC(=O)Nc3ccc(C(F)(F)F)cc3)ccc2O[C@@H](C)CCCCO[C@@H]1CN(C)S(=O)(=O)c1ccccc1	.	76	1	.	.	.	.
CCC(=O)NC[C@H]1[C@@H](c2ccc(-c3ccccc3)cc2)[C@H](CO)N1C(=O)C1CC1	.	98*	-1	-19	-22	-10	8
SMILES	IDH1 R132H inh	T cruzi growth-1	GASC1 inh	T cruzi growth-2	T cruzi growth-3	3T3 cytotox	3T3 cytotox 2
O=C(Cn1cnc2ccccc2c1=O)Nc1cc(Cl)c(Cl)cc1Cl	0	.	.	.	.	.	.
CS(=O)(=O)N1[C@H](C#N)[C@@H](c2ccc(C#CC3CC3)cc2)[C@@H]1CO	.	107*	-7	100*	46	12	-1
Cn1nnnc1SCC(=O)Nc1ccc(F)c(F)c1	0	.	.	.	.	.	.
CC(C)NC(=O)N(C)C[C@H]1Oc2cc(C#Cc3ccccn3)ccc2S(=O)(=O)N([C@@H](C)CO)C[C@H]1C	21	48	14	.	.	.	.
CCn1c(SCC(=O)Nc2ccc(Br)c(C)c2C)nnc1-c1ccccc1C	0	.	.	.	.	.	.
O=C(C[C@@H]1CC[C@H]2[C@@H](COC[C@@H](O)CN2Cc2cccc(-c3ccncc3)c2)O1)N1CCCCC1	.	63	0	.	.	.	.
Cc1ccc(S(=O)(=O)Nc2ccc3c(c2)C(=O)N([C@H](C)CO)C[C@@H](C)[C@@H](CN(C)C(=O)Nc2cccc4ccccc24)OCCCC[C@@H](C)O3)cc1	0	108*	-2	102*	102*	13	5
